The target in experiment [1] is Histone deacetylase 2 (Homo sapiens, UniProt Q92769). In words: Inhibition of HDAC2 in human RPMI-8226 cells incubated for 2 hrs by ELISA. It counts as cell-based. The gist of the method:
(§1)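 Target levels measured by ELISA kits in RPMI-8226 cells. Cells were seeded and grown 24 h at 37 °C, then exposed 72 h to a semi-log series of concentrations. Sample was incubated 2 h at 37 °C, followed by detection reagents A and B (1 h each), TMB substrate and stop solution, with OD read at 450 nm. IC50 was taken from sigmoidal dose-response nonlinear regression of % activity.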
In general terms: An ELISA detects its analyte on a solid surface through an enzyme-linked reagent.

Experiment [2] deals with Histone deacetylase 1 (Homo sapiens, UniProt Q13547). In words: Inhibition of HDAC1 in human RPMI-8226 cells incubated for 2 hrs by ELISA. It counts as cell-based. The method in brief:
as §1

Experiment [3] concerns the target Histone deacetylase 3 (Homo sapiens, UniProt O15379). The experiment can be described thus: Inhibition of HDAC3 in human RPMI-8226 cells incubated for 2 hrs by ELISA. The experiment is classed as cell-based. The method in brief:
as §1

Experiment [4] concerns the target Vascular endothelial growth factor receptor 2 (Homo sapiens, UniProt P35968). In words: Inhibition of VEGFR2 in human RPMI-8226 cells incubated for 2 hrs by ELISA. It counts as cell-based.
For experiment [5], the target named is Epidermal growth factor receptor (Homo sapiens, UniProt P00533). In words: Inhibition of EGFR in human RPMI-8226 cells incubated for 2 hrs by ELISA. It counts as cell-based.
Experiment [6] deals with T1, Histone deacetylase 8 (Homo sapiens, UniProt Q9BY41).
T1 sequence (Q9BY41 whole entry): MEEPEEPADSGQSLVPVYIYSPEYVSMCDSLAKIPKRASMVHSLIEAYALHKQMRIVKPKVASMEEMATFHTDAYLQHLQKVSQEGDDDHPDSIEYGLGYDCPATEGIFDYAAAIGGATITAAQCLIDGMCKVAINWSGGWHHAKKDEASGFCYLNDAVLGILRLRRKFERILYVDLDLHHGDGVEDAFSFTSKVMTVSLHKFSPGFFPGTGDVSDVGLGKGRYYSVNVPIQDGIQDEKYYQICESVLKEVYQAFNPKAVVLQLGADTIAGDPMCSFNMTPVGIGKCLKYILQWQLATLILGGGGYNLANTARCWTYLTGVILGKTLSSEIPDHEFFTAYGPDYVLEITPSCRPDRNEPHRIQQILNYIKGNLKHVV
In words: Inhibition of HDAC8 in human RPMI-8226 cells incubated for 2 hrs by ELISA. It counts as cell-based. The gist of the method:
as §1

Experiment [7] addresses Tubulin. The experiment can be described thus: Inhibition of Tubulin in human RPMI-8226 cells incubated for 2 hrs by ELISA. It counts as cell-based. The gist of the method: as §1
The subject of experiment [8] is RPMI-8226. The experiment can be described thus: Induction of apoptosis in human RPMI-8226 cells assessed as BAX level incubated for 24 hrs by ELISA (reference value: 56 +/- […]). The experiment is classed as functional.
For experiment [9], the system named is RPMI-8226. In words: Induction of apoptosis in human RPMI-8226 cells assessed as Caspase-7 level incubated for 24 hrs by ELISA (reference value: 0.359 +/- 0.016 ng/ml). It counts as functional.
Experiment [10] relates to RPMI-8226. In words: Induction of apoptosis in human RPMI-8226 cells assessed as Caspase-3 level incubated for 24 hrs by ELISA (reference value: 35.3 pg/ml). The experiment is classed as functional.
Experiment [11] has as its system RPMI-8226. In words: Induction of apoptosis in human RPMI-8226 cells assessed as PARP-1 level incubated for 24 hrs by ELISA (reference value: 0.151 +/- […]). The experiment is classed as functional.
Experiment [12] has as its system RPMI-8226. The experiment can be described thus: Induction of apoptosis in human RPMI-8226 cells assessed as Bcl-2 level incubated for 24 hrs by ELISA (reference value: 4.857 +/- […]). It counts as functional.
Experiment [13] concerns RPMI-8226. The experiment can be described thus: Induction of apoptosis in human RPMI-8226 cells assessed as Caspase-9 level incubated for 24 hrs by ELISA (reference value: 1.63 +/- […]). It counts as functional.
The test system of experiment [14] is RPMI-8226. The experiment can be described thus: Induction of ROS accumulation in human RPMI-8226 cells incubated for 2 hrs by ELISA (reference value: 26.06 +/- […]). The experiment is classed as functional.

The term IC50 denotes the concentration that gives 50% inhibition. A low value points to greater potency in that assay.

Each structure is given as a SMILES string.

Chain of Histone deacetylase 2 (Q92769 whole entry): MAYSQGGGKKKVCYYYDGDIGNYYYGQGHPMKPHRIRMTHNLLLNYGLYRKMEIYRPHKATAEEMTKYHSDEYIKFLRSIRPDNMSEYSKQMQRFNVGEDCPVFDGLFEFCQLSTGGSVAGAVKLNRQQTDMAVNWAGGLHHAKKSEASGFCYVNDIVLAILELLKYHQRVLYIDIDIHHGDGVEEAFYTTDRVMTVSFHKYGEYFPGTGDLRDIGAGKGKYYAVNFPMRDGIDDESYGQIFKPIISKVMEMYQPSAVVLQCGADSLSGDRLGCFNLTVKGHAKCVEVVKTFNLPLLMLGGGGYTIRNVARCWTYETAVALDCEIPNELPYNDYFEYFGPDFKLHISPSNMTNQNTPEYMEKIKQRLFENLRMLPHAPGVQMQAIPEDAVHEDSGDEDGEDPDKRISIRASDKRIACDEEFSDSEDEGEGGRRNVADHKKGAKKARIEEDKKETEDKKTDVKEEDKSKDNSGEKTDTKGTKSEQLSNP
Chain of Histone deacetylase 1 (Q13547 whole entry): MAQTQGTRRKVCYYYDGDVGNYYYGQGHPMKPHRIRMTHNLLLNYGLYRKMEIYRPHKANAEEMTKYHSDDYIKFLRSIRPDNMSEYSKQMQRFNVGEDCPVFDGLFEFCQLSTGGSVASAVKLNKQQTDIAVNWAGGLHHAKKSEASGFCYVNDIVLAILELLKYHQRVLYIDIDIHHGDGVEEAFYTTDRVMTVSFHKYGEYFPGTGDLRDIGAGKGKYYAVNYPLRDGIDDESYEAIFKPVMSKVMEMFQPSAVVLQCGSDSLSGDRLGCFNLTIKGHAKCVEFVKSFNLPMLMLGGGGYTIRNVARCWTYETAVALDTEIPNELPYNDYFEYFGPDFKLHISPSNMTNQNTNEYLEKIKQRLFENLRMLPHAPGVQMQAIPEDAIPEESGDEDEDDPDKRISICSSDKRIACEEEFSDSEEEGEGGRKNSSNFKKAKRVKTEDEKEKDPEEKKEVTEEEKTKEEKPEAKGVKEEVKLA
Chain of Histone deacetylase 3 (O15379 whole entry): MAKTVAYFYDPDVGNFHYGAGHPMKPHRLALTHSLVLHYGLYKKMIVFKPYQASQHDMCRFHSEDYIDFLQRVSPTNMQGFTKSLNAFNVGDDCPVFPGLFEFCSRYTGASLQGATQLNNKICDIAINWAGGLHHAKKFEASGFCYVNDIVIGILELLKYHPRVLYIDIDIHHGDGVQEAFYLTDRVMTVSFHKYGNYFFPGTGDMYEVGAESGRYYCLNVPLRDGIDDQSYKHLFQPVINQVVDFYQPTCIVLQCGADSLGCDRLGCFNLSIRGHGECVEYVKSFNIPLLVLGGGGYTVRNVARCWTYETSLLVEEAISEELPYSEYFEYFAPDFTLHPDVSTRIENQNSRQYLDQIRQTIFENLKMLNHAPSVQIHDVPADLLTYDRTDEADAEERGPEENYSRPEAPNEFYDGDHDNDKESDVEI
Chain of Vascular endothelial growth factor receptor 2 (P35968 whole entry): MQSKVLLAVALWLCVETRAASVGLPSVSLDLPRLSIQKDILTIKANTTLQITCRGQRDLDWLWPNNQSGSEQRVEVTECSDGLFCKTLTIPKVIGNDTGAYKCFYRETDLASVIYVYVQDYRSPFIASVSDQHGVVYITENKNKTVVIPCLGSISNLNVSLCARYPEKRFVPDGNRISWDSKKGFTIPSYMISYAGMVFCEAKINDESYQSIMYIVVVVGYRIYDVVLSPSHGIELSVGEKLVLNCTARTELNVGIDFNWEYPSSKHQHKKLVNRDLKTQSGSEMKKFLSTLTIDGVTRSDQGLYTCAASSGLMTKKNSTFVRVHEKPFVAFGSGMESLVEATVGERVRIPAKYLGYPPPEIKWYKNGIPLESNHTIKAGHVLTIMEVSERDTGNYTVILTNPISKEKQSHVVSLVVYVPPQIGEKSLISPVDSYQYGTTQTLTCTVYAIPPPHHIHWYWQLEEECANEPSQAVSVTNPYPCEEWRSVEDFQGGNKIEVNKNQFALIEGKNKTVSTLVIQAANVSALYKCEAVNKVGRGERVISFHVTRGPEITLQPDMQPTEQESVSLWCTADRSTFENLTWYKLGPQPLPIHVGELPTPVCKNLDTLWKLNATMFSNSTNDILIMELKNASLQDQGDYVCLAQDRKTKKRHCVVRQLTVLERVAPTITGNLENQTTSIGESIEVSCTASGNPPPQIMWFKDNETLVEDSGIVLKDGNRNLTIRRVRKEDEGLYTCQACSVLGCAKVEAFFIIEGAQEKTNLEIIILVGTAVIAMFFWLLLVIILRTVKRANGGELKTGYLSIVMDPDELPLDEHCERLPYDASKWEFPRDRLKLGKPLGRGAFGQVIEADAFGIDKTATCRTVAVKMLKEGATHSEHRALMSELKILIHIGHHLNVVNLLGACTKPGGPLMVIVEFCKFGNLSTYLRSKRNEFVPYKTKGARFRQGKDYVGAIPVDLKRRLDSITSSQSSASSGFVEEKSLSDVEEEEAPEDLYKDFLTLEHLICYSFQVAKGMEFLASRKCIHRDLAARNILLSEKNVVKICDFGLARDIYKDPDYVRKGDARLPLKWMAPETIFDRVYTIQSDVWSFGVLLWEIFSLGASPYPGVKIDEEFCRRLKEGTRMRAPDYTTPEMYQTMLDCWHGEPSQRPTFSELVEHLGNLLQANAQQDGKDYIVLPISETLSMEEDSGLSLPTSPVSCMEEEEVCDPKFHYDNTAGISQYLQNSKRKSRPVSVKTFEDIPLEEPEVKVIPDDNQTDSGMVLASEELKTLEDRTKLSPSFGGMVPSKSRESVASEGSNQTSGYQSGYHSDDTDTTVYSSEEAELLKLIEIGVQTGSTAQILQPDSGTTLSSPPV
Chain of Epidermal growth factor receptor (P00533 whole entry): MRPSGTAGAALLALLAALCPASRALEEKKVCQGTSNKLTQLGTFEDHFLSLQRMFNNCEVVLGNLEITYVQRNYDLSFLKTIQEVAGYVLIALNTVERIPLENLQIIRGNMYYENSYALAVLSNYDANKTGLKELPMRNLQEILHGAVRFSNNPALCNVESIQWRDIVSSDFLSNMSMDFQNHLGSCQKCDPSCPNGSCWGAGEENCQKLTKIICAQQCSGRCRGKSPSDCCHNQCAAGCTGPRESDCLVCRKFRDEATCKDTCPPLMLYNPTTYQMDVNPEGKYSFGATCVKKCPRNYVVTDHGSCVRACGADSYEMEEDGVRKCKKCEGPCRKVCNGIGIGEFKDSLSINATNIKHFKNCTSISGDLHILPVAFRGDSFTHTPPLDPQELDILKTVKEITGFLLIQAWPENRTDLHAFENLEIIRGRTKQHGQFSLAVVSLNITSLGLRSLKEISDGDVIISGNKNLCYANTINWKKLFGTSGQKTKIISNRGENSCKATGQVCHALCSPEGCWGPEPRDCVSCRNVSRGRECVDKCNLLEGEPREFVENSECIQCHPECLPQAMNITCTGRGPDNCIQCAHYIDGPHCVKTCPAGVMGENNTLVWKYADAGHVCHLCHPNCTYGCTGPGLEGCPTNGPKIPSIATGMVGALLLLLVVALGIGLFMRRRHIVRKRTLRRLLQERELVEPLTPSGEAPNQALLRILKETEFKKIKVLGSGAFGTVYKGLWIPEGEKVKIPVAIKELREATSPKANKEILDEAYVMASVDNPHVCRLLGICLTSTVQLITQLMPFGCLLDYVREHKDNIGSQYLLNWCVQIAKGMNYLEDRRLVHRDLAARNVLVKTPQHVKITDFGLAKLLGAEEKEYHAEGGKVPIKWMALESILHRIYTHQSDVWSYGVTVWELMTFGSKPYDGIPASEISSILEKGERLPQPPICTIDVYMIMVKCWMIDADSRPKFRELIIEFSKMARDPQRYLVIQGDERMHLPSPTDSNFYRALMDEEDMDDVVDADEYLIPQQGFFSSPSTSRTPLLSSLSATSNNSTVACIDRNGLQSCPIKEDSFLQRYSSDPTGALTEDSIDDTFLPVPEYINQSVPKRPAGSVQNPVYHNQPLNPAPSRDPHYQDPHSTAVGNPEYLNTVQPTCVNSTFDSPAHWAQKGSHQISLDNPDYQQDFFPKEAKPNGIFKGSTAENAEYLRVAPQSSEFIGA

`COc1ccc(/C=C/C(=O)c2nnn(-c3ccc(Cl)cc3)c2C)cc1OC`: the IC50 in experiment [1] came to 2900 nM; in experiment [2], 1530 nM; in experiment [3], 3000 nM; in [4] it was 388 nM; in experiment [5] it was 36 nM; in experiment [6], 47 nM. The compound also displayed an IC50 in experiment [7] of 9.77 nM.

As to `CN[C@@H]1C[C@H]2O[C@@](C)([C@@H]1OC)n1c3ccccc3c3c4c(c5c6ccccc6n2c5c31)C(=O)NC4` [STAUROSPORINE], the Activity worked out at 336.16 pg/mL in [8]; 1.508 ng/mL in experiment [9]; 449.8 pg/mL in [10]; 0.245 ng/mL in experiment [11]; 0.4081 ng/mL in [12]; 24.97 ng/mL in experiment [13].

For `CC(C)C[C@H](NC(=O)[C@H](Cc1ccccc1)NC(=O)c1cnccn1)B(O)O` [BORTEZOMIB], the IC50 in [1] was 800 nM; in experiment [2], 620 nM; in experiment [3], 1180 nM; in experiment [6], 72 nM.

In the case of `COc1cc2ncnc(Nc3ccc(F)c(Cl)c3)c2cc1OCCCN1CCOCC1` [GEFITINIB], the Activity in experiment [14] was found to be 80.92 pg/mL.
